TRPC4 PAM – positive allosteric modulators of TRPC4, primary screen, cell-based, mouse TRPC4beta, HEK293 mu-opioid, Fluo-4 calcium; Short transient receptor potential channel 4 (Mus musculus), Q9QUQ5; B-score at 10 µM; AID 2227, 2009; DAMGO EC20, Fluo-4 Ca2+ flux; stronger effect = higher value; 0.42% of 310,000 active;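 active = B-score of calcium response area above 5 SD of library B-scores, with initial fluorescence ratio within 5 SD of library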;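 also: B-score of integrated fluorescence ratio over time as area under calcium response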
TRPC6 act – mouse TRPC6 channel activators, primary screen, cell-based, HEK293, membrane potential dye; HEK293-TRPC6 membrane potential dye fluorescence; stronger effect = higher value; B-score at 10 µM; 0.13% of 310,000 active; AID 2550, 2010;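 active = B-score of the integrated fluorescence ratio above library mean plus 3 SD, and starting fluorescence ratio within library mean plus 5 SD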;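 also: higher score means more depolarization so channel activation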
DSG3 Ab inh – inhibitors of pemphigus antibody binding to DSG3, primary screen, biochemical, bead-based, flow cytometry, scFv-GFP; DSG3-coupled beads, scFv-anti-DSG3-GFP binding; stronger effect = lower value; AID 588358, 2011; 0.48% of 310,000 active; binding (percent of control), % at 10 µM;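 active = binding more than 3 SD below its plate's average and above zero; inconclusive = below that plate limit but binding exactly zero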;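 also: hits lower antibody fragment binding to DSG3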
TRPC6 inhibitor – mouse TRPC6 channel inhibitors, primary screen, cell-based, HEK293, membrane potential dye; Short transient receptor potential channel 6 (Mus musculus), Q61143; B-score at 10 µM; 1.1% of 310,000 active; ACh-evoked depolarization; stronger effect = lower value;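 active = B-score under library mean minus 3 SD, initial fluorescence not abnormally high, positive integrated signal ratio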;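 also: B-score derived from integrated fluorescence ratio over the kinetic read; more negative B-score means stronger inhibition of depolarization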
TRPC4 block – inhibitors of mouse TRPC4 channel, primary screen, Fluo4 calcium, HEK293 TRPC4beta/mu-opioid cells; 0.39% of 300,000 active; DAMGO-evoked Fluo4 calcium flux; stronger effect = lower value; B-score at 10 µM;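 active = B-score over 3 SD under the library average, no early fluorescence shift, positive overall ratio signal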
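Assay system – HEK293 line stably carrying TRPC4beta and mu-opioid receptor · Doses – single dose · Detection – Fluo4 calcium-dye fluorescence, kinetic read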
TRPC4 act – activators of mouse TRPC4 channel, primary screen, Fluo4 calcium, HEK293 TRPC4beta/mu-opioid cells. B-score at 10 µM. Fluo4 calcium fluorescence; stronger effect = higher value. Short transient receptor potential channel 4 (Mus musculus), Q9QUQ5. 0.49% of 310,000 active;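 active = B-score above 5 SD of library B-scores, and initial fluorescence ratio not above library mean plus 5 SD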;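 also: positive B-score marks a calcium rise read as TRPC4 activation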
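system = HEK293 cells stably co-expressing mouse TRPC4beta and mu-opioid receptor | schedule = Fluo4 dye loading 45 min at room temperature, 110 s recording | measure = B-scored integrated calcium fluorescence ratio | signal = Fluo4 calcium-sensitive dye fluorescence, kinetic, 1 Hz baseline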
TRPC4 sel inh 2 – second check of whether TRPC6 inhibitors also affect mouse TRPC4 | shares compounds with TRPC6 inhibitor | AID 2776 | inhibition, % at 10 µM | HEK293 TRPC4/MOR, membrane potential dye fluorescence; channel activated by saturating DAMGO dose | 42% of 920 active;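 active = compounds whose fluorescence signal differed from control wells by over 3 SD, either direction, in both duplicate plates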
TRPC4 spec – mouse TRPC4 modulation by TRPC6 hits, confirmation, selectivity assay for TRPC6 inhibitor project, cell-based, HEK293 TRPC4/mu-opioid, membrane potential dye; shares compounds with TRPC6 inhibitor; AID 2777, 2010; 61% of 920 active; membrane potential fluorescence; activity change, negative = inhibition, % at 10 µM;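 active = rise or fall in signal beyond 3 SD of buffer-only wells in both replicate plates, either sign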;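 also: integrated kinetic ratio of fluorescence range over baseline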
HEK293 MPD ctr 2-1 – nonspecific membrane potential effects, parental HEK293, confirmation, counter-screen for TRPC6 inhibitor project, cell-based, second counter screen; signal change vs control, % at 10 µM; AID 2779, 2010; 31% of 920 active; parental HEK293 membrane potential dye fluorescence; maximal acetylcholine challenge after compound addition; shares compounds with TRPC6 inhibitor;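 active = membrane potential signal moving either way by over 3 SD of the maximum-effect control, in both duplicate plates, meaning non-specific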
HEK293 MPD ctr-1 – membrane potential modulation in parental HEK293, confirmation, counter-screen for TRPC6 inhibitor project, cell-based. AID 2780, 2010. shares compounds with TRPC6 inhibitor. 60% of 920 active. membrane potential signal change, % at 10 µM. parental HEK293 membrane potential dye fluorescence;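 active = membrane potential signal shifting up or down by more than 3 SD of buffer-only wells, on both duplicate plates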
HEK293 MPD ctr-2 – parental HEK293 membrane potential modulation, confirmation, counter-screen for TRPC6 modulator project, cell-based. shares compounds with TRPC6 inhibitor. membrane potential dye fluorescence. membrane potential signal change, % at 10 µM. 51% of 2,400 active. AID 488924, 2010;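 active = membrane potential signal moves up or down beyond 5 SD from buffer-only wells, on both duplicate plates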
HEK293 MPD ctr 2-2 – second counter-screen for TRPC6 modulators: effect in parental HEK293 cells; shares compounds with TRPC6 inhibitor; membrane potential dye fluorescence; after compound, maximal acetylcholine stimulation; inhibition, % at 10 µM; 14% of 2,400 active; AID 488926;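 active = membrane potential signal drops by more than 5 SD from the mean control signal, in both duplicate plates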;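 also: plate controls were acetylcholine ECmax control wells for no effect and buffer only wells for full effect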
TRPC4/MOR mod – TRPC4 modulation by TRPC6 hit compounds, confirmation, selectivity assay for TRPC6 modulator project, cell-based, HEK293 TRPC4/mu-opioid, membrane potential dye, mouse. AID 488927, 2010. membrane potential fluorescence. shares compounds with TRPC6 inhibitor. 69% of 2,400 active. percent change from control (negative = decrease, positive = increase), % at 10 µM;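 active = membrane potential signal moved up or down beyond 5 SD of buffer control wells, in both duplicate plates, actives on both sides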;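 also: plate controls were assay buffer wells for no effect and DAMGO maximal-effect wells for full effect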
TRPC4 ctr inh 2 – second check of whether TRPC6 modulators also affect mouse TRPC4; shares compounds with TRPC6 inhibitor; HEK293 TRPC4/mu-opioid, membrane potential dye fluorescence; stimulated with maximal-effect DAMGO; inhibition, % at 10 µM; 55% of 2,400 active; AID 488928;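 active = drop in membrane potential signal beyond 5 SD of the control wells in both duplicate plates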;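 also: TRPC4 counter screen for TRPC6 hits run under conditions tuned for TRPC6 not TRPC4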
TRPC6 inh conf – mouse TRPC6 channel inhibitors, confirmation, HEK293 cells, membrane potential dye, duplicate. shares compounds with TRPC6 inhibitor. ACh-evoked depolarization. inhibition, % at 10 µM. 43% of 3,300 active;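 active = fluorescence ratio falls more than 5 SD below the full-stimulation control mean, in both duplicate runs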;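 also: integrated fluorescence ratio of peak minus minimum over baseline after agonist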
TRPC6 act confirm – mouse TRPC6 channel activators, confirmation, HEK293 cells, membrane potential dye, duplicate. shares compounds with TRPC6 inhibitor. HEK293-TRPC6 membrane potential dye fluorescence, FDSS. activation, % at 10 µM. 11% of 2,800 active. AID 488961, 2010;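 active = ratio signal rise beyond 5 SD above unstimulated control wells' mean, seen in both duplicate runs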;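 also: plate controls were buffer EC0 wells for no effect and acetylcholine ECmax response for full effect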
* hit, by the source's call; i = inactive; u = inconclusive; x = no result shown; + = active, no number. Rows were chosen to be rich in hits. Some 2.5% of all compounds tested hit in one or more screens of this group.

SMILES | TRPC4 PAM | TRPC6 act | DSG3 Ab inh | TRPC6 inhibitor | TRPC4 block | TRPC4 act | HEK293 MPD ctr-2 | HEK293 MPD ctr 2-2 | TRPC4/MOR mod | TRPC4 ctr inh 2 | TRPC6 inh conf | TRPC6 act confirm | others
CCOC(=O)C1(CC)Oc2ccccc2C(c2ccc(OC)cc2)=C1C(=O)OC (configuration not stated) | x | x | 97 | x | x | x | x | x | x | x | x | x
N#CCc1c(C#N)c(N)nc(Nc2ccccc2)c1C#N | i | i | 93 | i | i | i | x | x | x | x | x | x
N=c1c(C(=O)NCC2CCCO2)cc2c(=O)n3ccccc3nc2n1Cc1ccccc1 (configuration not stated) | i | i | u | -7.4* | i | i | -125%* | 78%* | -28%* | 38%* | 45%* | i
CCOC(=O)c1nc2cc3n(c(CC(C)C)c-2c1C)CC(C)=C3C | i | i | u | -6.4* | i | i | -87%* | 69%* | -20%* | 54%* | 49%* | i
O=C1C(Cl)=C(Nc2ccccc2)C(=O)c2ccccc21 | i | i | 107 | i | i | i | x | x | x | x | x | x
CC(=O)Nc1cc(NC(C)=O)ncn1 | i | i | 102 | i | i | i | x | x | x | x | x | x
CCOC(=O)N1CCN(C(=O)CSC2=NS(=O)(=O)c3cc(F)ccc3N2)CC1 | i | i | 108 | i | i | i | x | x | x | x | x | x
COC(=O)[C@]12C(=O)NC[C@H](CN1c1ccc(Cl)c(C)c1)N2C | x | x | 104 | x | x | x | x | x | x | x | x | x
Brc1ccc2nc(-c3c[nH]c4ccccc34)cn2c1 | i | i | 103 | -6.3* | i | i | i | i | -10%* | 54%* | i | i
Cc1ccc2nc(C)cc(Nc3ccc4c(c3)OCCO4)c2c1 | i | i | 93 | -6.3* | -8* | i | -72%* | i | i | 67%* | 64%* | i
O=C(COc1ccccc1F)NCC(c1ccco1)N1CCCC1 (configuration not stated) | i | i | 102 | i | i | i | x | x | x | x | x | x
Oc1ccccc1-c1nnc(COc2ccccc2)o1 | i | i | 109 | i | i | i | x | x | x | x | x | x
O=C(NCCCN1CCCC1)c1cc2c(Cl)nc3ccccc3c2s1 | i | i | 108 | -6.6* | i | i | i | i | i | 35%* | i | i
O=C(Nc1cc(Cl)ccc1O)C1CC(c2ccccc2Cl)=NO1 (configuration not stated) | i | i | 137 | i | i | i | x | x | x | x | x | x
CCc1ccc(NC(=O)c2cc(S(=O)(=O)N3CCCC3)c[nH]2)cc1 | i | i | 98 | i | i | i | x | x | x | x | x | x
Cc1cc(/C=C2\SC(=S)NC2=O)c(C)[nH]1 | i | 27* | 99 | -6.4* | i | i | 782%* | + | 107%* | 42%* | i | 164%*
CCN(CC)CCNc1nc2c(c(=O)[nH]c(=O)n2C)n1CC(O)COc1ccc(Cl)cc1Cl (configuration not stated) | i | i | 97 | -8.8* | i | i | -308%* | 58%* | -56%* | 35%* | 42%* | i
C(#Cc1ccccc1)C[N+]1(CC#Cc2cccc3ccccc23)CCCC1 | i | i | 116 | -5.5* | i | i | i | i | -14%* | i | i | i
COc1ccc(-c2cc3nc4n(c(=O)c3s2)CCC4)cc1 | i | i | 101 | i | i | i | x | x | x | x | x | x
CCOC(=O)c1nc2cc3n(c(C)c-2c1C)C(C)C(C)=C3C (configuration not stated) | i | i | 124 | -8.1* | i | i | x | x | x | x | i | i | TRPC4 sel inh 2=70%*;TRPC4 spec=7.3%*;HEK293 MPD ctr 2-1=-192%*;HEK293 MPD ctr-1=i
COc1cccc2c3c(c(C)nc12)CC(C)O3 (configuration not stated) | i | i | 76 | -6.2* | i | i | -146%* | i | -18%* | 41%* | i | i
O=C(NNS(=O)(=O)c1ccccc1F)c1sccc1-n1cccc1 | i | i | 106 | i | i | i | x | x | x | x | x | x

From PubChem
